In ChEMBL document CHEMBL1629622, “Isolation of VanB-type Enterococcus faecalis strains from nosocomial infections: first report of the isolation and identification of the pheromone-responsive plasmids pMG2200, Encoding VanB-type vancomycin resistance and a Bac41-type bacteriocin, and pMG2201, encoding erythromycin resistance and …” (2009):
Values after ≈ are worked out from the molar mass of the structure shown.

Legend:
Format in all cases: functional
[1] = test system: Enterococcus faecalis; experiment: Antimicrobial activity against Enterococcus faecalis NKH1 harboring pMG2200-like plasmid after 24 hrs by agar dilution method
Summary of the method: (§1)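 Agar dilution MICs on clinical E. faecalis isolates. Overnight Mueller-Hinton broth culture diluted 100-fold; ~5 × 10^5 cells inoculated onto Mueller-Hinton medium holding a concentration series of each drug. Incubated at 37°C and read at 24 h. Testing and interpretation follow CLSI (NCCLS) standards, with E. faecium ATCC 9790 as control strain.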

[2] = test system: Enterococcus faecalis; experiment: Antimicrobial activity against Enterococcus faecalis NKH2 harboring pMG2200-like and pMG2201-like plasmids after 24 hrs by agar dilution method; summary of the method: as §1
[3] = test system: Enterococcus faecalis; experiment: Antimicrobial activity against Enterococcus faecalis NKH3 harboring pMG2200-like and pMG2201-like plasmids after 24 hrs by agar dilution method; summary of the method: as §1
[4] = test system: Enterococcus faecalis; experiment: Antimicrobial activity against Enterococcus faecalis NKH4 harboring pMG2200-like and pMG2201-like plasmids after 24 hrs by agar dilution method; summary of the method: as §1
[5] = test system: Enterococcus faecalis; experiment: Antimicrobial activity against Enterococcus faecalis NKH5 harboring pMG2200-like plasmid after 24 hrs by agar dilution method; summary of the method: as §1
[6] = test system: Enterococcus faecalis; experiment: Antimicrobial activity against Enterococcus faecalis NKH6 harboring pMG2200-like and pMG2201-like plasmids after 24 hrs by agar dilution method; summary of the method: as §1
[7] = test system: Enterococcus faecalis; experiment: Antimicrobial activity against Enterococcus faecalis NKH7 harboring pMG2200-like plasmid after 24 hrs by agar dilution method; summary of the method: as §1
[8] = test system: Enterococcus faecalis; experiment: Antimicrobial activity against Enterococcus faecalis NKH8 harboring pMG2200-like and pMG2201-like plasmids after 24 hrs by agar dilution method; summary of the method: as §1
[9] = test system: Enterococcus faecalis; experiment: Antimicrobial activity against Enterococcus faecalis NKH9 harboring pMG2200-like and pMG2201-like plasmids after 24 hrs by agar dilution method; summary of the method: as §1
[10] = test system: Enterococcus faecalis; experiment: Antimicrobial activity against Enterococcus faecalis NKH10 harboring pMG2200-like and pMG2201-like plasmids after 24 hrs by agar dilution method; summary of the method: as §1
[11] = test system: Enterococcus faecalis; experiment: Antimicrobial activity against Enterococcus faecalis NKH11 harboring pMG2200-like plasmid after 24 hrs by agar dilution method; summary of the method: as §1
[12] = test system: Enterococcus faecalis; experiment: Antimicrobial activity against Enterococcus faecalis NKH12 harboring pMG2200-like and pMG2201-like plasmids after 24 hrs by agar dilution method; summary of the method: as §1
[13] = test system: Enterococcus faecalis; experiment: Antimicrobial activity against Enterococcus faecalis NKH13 harboring pMG2200-like and pMG2201-like plasmids after 24 hrs by agar dilution method; summary of the method: as §1
[14] = test system: Enterococcus faecalis; experiment: Antimicrobial activity against Enterococcus faecalis NKH14 harboring pMG2200-like and pMG2201-like plasmids after 24 hrs by agar dilution method; summary of the method: as §1
[15] = test system: Enterococcus faecalis; experiment: Antimicrobial activity against Enterococcus faecalis NKH15 harboring pMG2200-like and pMG2201-like plasmids after 24 hrs by agar dilution method; summary of the method: as §1
[16] = test system: Enterococcus faecalis; experiment: Antimicrobial activity against Enterococcus faecalis NKH16 harboring pMG2200-like plasmid after 24 hrs by agar dilution method; summary of the method: as §1
[17] = test system: Enterococcus faecalis; experiment: Antimicrobial activity against Enterococcus faecalis NKH17 harboring pMG2200-like plasmid after 24 hrs by agar dilution method; summary of the method: as §1
[18] = test system: Enterococcus faecalis; experiment: Antimicrobial activity against Enterococcus faecalis NKH18 harboring pMG2200-like and pMG2201-like plasmids after 24 hrs by agar dilution method; summary of the method: as §1

| Molecule | MIC ([1]; NKH1, 24 h) [µg/mL] | MIC ([2]; NKH2, 24 h) [µg/mL] | MIC ([3]; NKH3, 24 h) [µg/mL] | MIC ([4]; NKH4, 24 h) [µg/mL] | MIC ([5]; NKH5, 24 h) [µg/mL] | MIC ([6]; NKH6, 24 h) [µg/mL] | MIC ([7]; NKH7, 24 h) [µg/mL] | MIC ([8]; NKH8, 24 h) [µg/mL] | MIC ([9]; NKH9, 24 h) [µg/mL] | MIC ([10]; NKH10, 24 h) [µg/mL] | MIC ([11]; NKH11, 24 h) [µg/mL] | MIC ([12]; NKH12, 24 h) [µg/mL] | MIC ([13]; NKH13, 24 h) [µg/mL] | MIC ([14]; NKH14, 24 h) [µg/mL] | MIC ([15]; NKH15, 24 h) [µg/mL] | MIC ([16]; NKH16, 24 h) [µg/mL] | MIC ([17]; NKH17, 24 h) [µg/mL] | MIC ([18]; NKH18, 24 h) [µg/mL] | further results |
| --- | --- | --- | --- | --- | --- | --- | --- | --- | --- | --- | --- | --- | --- | --- | --- | --- | --- | --- | --- |
| CC[C@H]1OC(=O)[C@H](C)[C@@H](O[C@H]2C[C@@](C)(OC)[C@@H](O)[C@H](C)O2)[C@H](C)[C@@H](O[C@@H]2O[C@H](C)C[C@H](N(C)C)[C@H]2O)[C@](C)(O)C[C@@H](C)C(=O)[C@H](C)[C@@H](O)[C@]1(C)O [ERYTHROMYCIN] | 0.25 (≈ 0.341 µM) | > 1020 | > 1020 | > 1020 | 0.125 (≈ 0.17 µM) | > 1020 | 0.125 (≈ 0.17 µM) | > 1020 | > 1020 | > 1020 | 0.125 (≈ 0.17 µM) | > 1020 | > 1020 | > 1020 | > 1020 | 0.125 (≈ 0.17 µM) | 0.125 (≈ 0.17 µM) | > 1020 | – |
| NC[C@H]1O[C@H](O[C@H]2[C@H](O)[C@@H](O[C@H]3O[C@H](CO)[C@@H](O)[C@H](N)[C@H]3O)[C@H](N)C[C@@H]2N)[C@H](O)[C@@H](O)[C@@H]1O [KANAMYCIN] | > 1020 | > 1020 | > 1020 | > 1020 | > 1020 | > 1020 | > 1020 | > 1020 | > 1020 | > 1020 | > 1020 | > 1020 | > 1020 | > 1020 | > 1020 | > 1020 | > 1020 | > 1020 | – |
| CN[C@@H]1[C@H](O[C@H]2[C@H](O[C@H]3[C@H](O)[C@@H](O)[C@H](N=C(N)N)[C@@H](O)[C@@H]3N=C(N)N)O[C@@H](C)[C@]2(O)C=O)O[C@@H](CO)[C@H](O)[C@H]1O [STREPTOMYCIN] | 32 (≈ 55 µM) | 32 (≈ 55 µM) | 32 (≈ 55 µM) | 32 (≈ 55 µM) | 32 (≈ 55 µM) | 32 (≈ 55 µM) | 32 (≈ 55 µM) | 32 (≈ 55 µM) | 32 (≈ 55 µM) | 32 (≈ 55 µM) | 32 (≈ 55 µM) | 32 (≈ 55 µM) | 32 (≈ 55 µM) | 32 (≈ 55 µM) | 32 (≈ 55 µM) | 32 (≈ 55 µM) | 32 (≈ 55 µM) | 32 (≈ 55 µM) | – |
| CN(C)[C@@H]1C(O)=C(C(N)=O)C(=O)[C@@]2(O)C(O)=C3C(=O)c4c(O)cccc4[C@@](C)(O)[C@H]3C[C@@H]12 [TETRACYCLINE] | 64 (≈ 144 µM) | 64 (≈ 144 µM) | 32 (≈ 72 µM) | 32 (≈ 72 µM) | 64 (≈ 144 µM) | 64 (≈ 144 µM) | 64 (≈ 144 µM) | 64 (≈ 144 µM) | 64 (≈ 144 µM) | 64 (≈ 144 µM) | 64 (≈ 144 µM) | 64 (≈ 144 µM) | 64 (≈ 144 µM) | 64 (≈ 144 µM) | 32 (≈ 72 µM) | 32 (≈ 72 µM) | 32 (≈ 72 µM) | 32 (≈ 72 µM) | – |
| CN[C@H](CC(C)C)C(=O)N[C@H]1C(=O)N[C@@H](CC(N)=O)C(=O)N[C@H]2C(=O)N[C@H]3C(=O)N[C@H](C(=O)N[C@H](C(=O)O)c4cc(O)cc(O)c4-c4cc3ccc4O)[C@H](O)c3ccc(c(Cl)c3)Oc3cc2cc(c3O[C@@H]2O[C@H](CO)[C@@H](O)[C@H](O)[C@H]2O[C@H]2C[C@](C)(N)[C@H](O)[C@H](C)O2)Oc2ccc(cc2Cl)[C@H]1O [VANCOMYCIN] | 128 (≈ 88.3 µM) | 256 (≈ 177 µM) | – | – | – | – | – | 256 (≈ 177 µM) | 256 (≈ 177 µM) | 256 (≈ 177 µM) | – | 256 (≈ 177 µM) | 256 (≈ 177 µM) | 256 (≈ 177 µM) | – | – | 32 (≈ 22.1 µM) | – | – |
| GENTAMICIN | – | – | – | – | – | – | – | – | – | – | – | – | – | – | – | – | – | – | MIC [1]: > 1020 µg/mL; MIC [2]: > 1020 µg/mL; MIC [3]: > 1020 µg/mL; MIC [4]: > 1020 µg/mL; MIC [5]: > 1020 µg/mL; MIC [6]: > 1020 µg/mL; MIC [7]: > 1020 µg/mL; MIC [8]: > 1020 µg/mL; MIC [9]: 1020 µg/mL; MIC [10]: > 1020 µg/mL; MIC [11]: > 1020 µg/mL; MIC [12]: > 1020 µg/mL; MIC [13]: > 1020 µg/mL; MIC [14]: > 1020 µg/mL; MIC [15]: > 1020 µg/mL; MIC [16]: > 1020 µg/mL; MIC [17]: > 1020 µg/mL; MIC [18]: > 1020 µg/mL |
